≈ marks a conversion by molar mass, not a printed value.
What was measured:
Type in all cases: functional
Staphylococcus aureus [1] = assay: Antimicrobial activity against community-acquired methicillin-resistant Staphylococcus aureus by broth microdilution method
How it was run: (§1)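 Broth microdilution in duplicate per CLSI guidelines on clinical CA-/HA-MRSA isolates (100 each, Detroit Medical Center). Mueller-Hinton broth with 25 mg/liter calcium and 12.5 mg/liter magnesium; for daptomycin, 50 mg/liter calcium and 12.5 mg/liter magnesium.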

Staphylococcus aureus [2] = assay: Antimicrobial activity against hospital-acquired methicillin-resistant Staphylococcus aureus by broth microdilution method; how it was run: as §1
Staphylococcus aureus [3] = assay: Bactericidal activity against community-acquired methicillin-resistant Staphylococcus aureus selected at 4 times MIC after 24 hrs by time kill analysis
How it was run: (§2)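 Time-kill in triplicate on four randomly selected isolates per group. Start inoculum ~10^6 CFU/ml, drug at 4× MIC; serum arm has 50% human serum. Sampled over 0–24 h, diluted in cold 0.9% NaCl, spiral-plated; detection limit 2 log10 CFU/ml. Bactericidal means ≥3-log10 reduction. T99.9 by linear regression or visual inspection.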

Staphylococcus aureus [4] = assay: Bactericidal activity against hospital-acquired methicillin-resistant Staphylococcus aureus selected at 4 times MIC after 24 hrs by time kill analysis; how it was run: as §2
Staphylococcus aureus [5] = assay: Bactericidal activity against hospital-acquired methicillin-resistant Staphylococcus aureus by broth microdilution method; settings: for MBC: Staphylococcus aureus
How it was run: (§3)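 MBC read after CLSI broth microdilution in duplicate. Mueller-Hinton broth with 25 mg/liter calcium and 12.5 mg/liter magnesium; for daptomycin, 50 mg/liter calcium. 5-μl aliquots from clear wells were plated onto tryptic soy agar.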

Staphylococcus aureus [6] = assay: Bactericidal activity against community-acquired methicillin-resistant Staphylococcus aureus by broth microdilution method; settings: for MBC: Staphylococcus aureus; how it was run: as §3
Staphylococcus aureus [7] = assay: Bactericidal activity against hospital-acquired methicillin-resistant Staphylococcus aureus selected at MIC after 24 hrs by time kill analysis
How it was run: (§4)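 Time-kill at 0.5× or 1× MIC, alone and combined with tobramycin. Start inoculum ~10^6 CFU/ml, triplicate, sampled over 0–24 h and spiral-plated; detection limit 2 log10 CFU/ml. Bactericidal means ≥3-log10 CFU/ml reduction. Synergy means ≥2-log10 more killing at 24 h than the best single drug.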

Staphylococcus aureus [8] = assay: Bactericidal activity against hospital-acquired methicillin-resistant Staphylococcus aureus selected at 0.5 times MIC after 24 hrs by time kill analysis; how it was run: as §4
Staphylococcus aureus [9] = assay: Bactericidal activity against community-acquired methicillin-resistant Staphylococcus aureus selected at MIC after 24 hrs by time kill analysis; how it was run: as §4
Staphylococcus aureus [10] = assay: Bactericidal activity against community-acquired methicillin-resistant Staphylococcus aureus selected at 0.5 times MIC after 24 hrs by time kill analysis; how it was run: as §4
Staphylococcus aureus [11] = assay: Antimicrobial activity against community-acquired methicillin-resistant Staphylococcus aureus by broth microdilution method in presence of 50% human serum
How it was run: (§5)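 Broth microdilution per CLSI, in duplicate, with 50% human serum added. Mueller-Hinton broth with 50 mg/liter calcium and 12.5 mg/liter magnesium. Run on 20 randomly chosen isolates, 10 CA-MRSA and 10 HA-MRSA.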

Staphylococcus aureus [12] = assay: Antimicrobial activity against hospital-acquired methicillin-resistant Staphylococcus aureus by broth microdilution method in presence of 50% human serum; how it was run: as §5
Staphylococcus aureus [13] = assay: Bactericidal activity against community-acquired methicillin-resistant Staphylococcus aureus selected at 4 times MIC after 24 hrs by time kill analysis in presence of 50% human serum; how it was run: as §2
Staphylococcus aureus [14] = assay: Bactericidal activity against hospital-acquired methicillin-resistant Staphylococcus aureus selected at 4 times MIC after 24 hrs by time kill analysis in presence of 50% human serum; how it was run: as §2
Staphylococcus aureus [15] = assay: Bactericidal activity against hospital-acquired methicillin-resistant Staphylococcus aureus by broth microdilution method in presence of 50% human serum
How it was run: (§6)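 MBC with 50% human serum on 10 CA-MRSA and 10 HA-MRSA isolates. Mueller-Hinton broth with 50 mg/liter calcium and 12.5 mg/liter magnesium. Aliquots from clear wells were plated onto tryptic soy agar.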

Staphylococcus aureus [16] = assay: Bactericidal activity against community-acquired methicillin-resistant Staphylococcus aureus by broth microdilution method in presence of 50% human serum; how it was run: as §6

SMILES | MIC50 (Staphylococcus aureus [1]) [µg/mL] | MIC90 (Staphylococcus aureus [1]) [µg/mL] | MIC50 (Staphylococcus aureus [2]) [µg/mL] | MIC90 (Staphylococcus aureus [2]) [µg/mL] | T99.9% (Staphylococcus aureus [3]) [h] | T99.9% (Staphylococcus aureus [4]) [h] | MBC50 (Staphylococcus aureus [5]) [µg/mL] | MBC90 (Staphylococcus aureus [5]) [µg/mL] | MBC (Staphylococcus aureus [5]) [µg/mL] | MBC50 (Staphylococcus aureus [6]) [µg/mL] | MBC90 (Staphylococcus aureus [6]) [µg/mL] | MBC (Staphylococcus aureus [6]) [µg/mL] | other results
CN[C@H](CC(C)C)C(=O)N[C@H]1C(=O)N[C@@H](CC(N)=O)C(=O)N[C@H]2C(=O)N[C@H]3C(=O)N[C@H](C(=O)N[C@H](C(=O)O)c4cc(O)cc(O)c4-c4cc3ccc4O)[C@H](O)c3ccc(c(Cl)c3)Oc3cc2cc(c3O[C@@H]2O[C@H](CO)[C@@H](O)[C@H](O)[C@H]2O[C@H]2C[C@](C)(N)[C@H](O)[C@H](C)O2)Oc2ccc(cc2Cl)[C@H]1O [VANCOMYCIN] | 1 (≈ 0.69 µM) | 1 (≈ 0.69 µM) | 1 (≈ 0.69 µM) | 2 (≈ 1.38 µM) | 8.6 | 8.6 | 1 (≈ 0.69 µM) | 2 (≈ 1.38 µM) | 0.5 (≈ 0.345 µM) | 1 (≈ 0.69 µM) | 2 (≈ 1.38 µM) | 0.5 (≈ 0.345 µM) | 
Nc1nc(/C(=N/O)C(=O)N[C@@H]2C(=O)N3C(C(=O)O)=C(/C=C4\CCN([C@@H]5CCNC5)C4=O)CS[C@H]23)ns1 [CEFTOBIPROLE] | 1 (≈ 1.87 µM) | 2 (≈ 3.74 µM) | 1 (≈ 1.87 µM) | 2 (≈ 3.74 µM) | 8 | 11.8 | 2 (≈ 3.74 µM) | 4 (≈ 7.48 µM) | 0.5 (≈ 0.935 µM) | 2 (≈ 3.74 µM) | 4 (≈ 7.48 µM) | 0.5 (≈ 0.935 µM) | T99.9% (Staphylococcus aureus [7]): 8.6 h; T99.9% (Staphylococcus aureus [8]): 14.2 h; T99.9% (Staphylococcus aureus [9]): 8.6 h; T99.9% (Staphylococcus aureus [10]): 14.2 h
CCCCCCCCCC(=O)N[C@@H](Cc1c[nH]c2ccccc12)C(=O)N[C@H](CC(N)=O)C(=O)N[C@@H](CC(=O)O)C(=O)N[C@@H]1C(=O)NCC(=O)N[C@@H](CCCN)C(=O)N[C@@H](CC(=O)O)C(=O)N[C@H](C)C(=O)N[C@@H](CC(=O)O)C(=O)NCC(=O)N[C@H](CO)C(=O)N[C@@H]([C@H](C)CC(=O)O)C(=O)N[C@@H](CC(=O)c2ccccc2N)C(=O)O[C@@H]1C | 0.25 (≈ 0.154 µM) | 0.5 (≈ 0.309 µM) | 0.25 (≈ 0.154 µM) | 0.5 (≈ 0.309 µM) | 1.6 | 1.6 | 0.25 (≈ 0.154 µM) | 1 (≈ 0.617 µM) | 0.125 (≈ 0.0771 µM) | 0.25 (≈ 0.154 µM) | 0.5 (≈ 0.309 µM) | 0.125 (≈ 0.0771 µM) | MIC50 (Staphylococcus aureus [11]): 1 µg/mL; MIC90 (Staphylococcus aureus [11]): 1 µg/mL; MIC50 (Staphylococcus aureus [12]): 0.5 µg/mL; MIC90 (Staphylococcus aureus [12]): 1 µg/mL; T99.9% (Staphylococcus aureus [13]): 2.2 h; T99.9% (Staphylococcus aureus [14]): 2.1 h; MBC50 (Staphylococcus aureus [15]): 1 µg/mL; MBC90 (Staphylococcus aureus [15]): 1 µg/mL; MBC (Staphylococcus aureus [15]; Staphylococcus aureus): 0.5 µg/mL; MBC50 (Staphylococcus aureus [16]): 1 µg/mL; MBC90 (Staphylococcus aureus [16]): 1 µg/mL; MBC (Staphylococcus aureus [16]; Staphylococcus aureus): 0.5 µg/mL
CC(=O)NC[C@H]1CN(c2ccc(N3CCOCC3)c(F)c2)C(=O)O1 [LINEZOLID] | 2 (≈ 5.93 µM) | 4 (≈ 11.9 µM) | 2 (≈ 5.93 µM) | 4 (≈ 11.9 µM) |  |  | 16 (≈ 47.4 µM) | 64 (≈ 190 µM) | 1 (≈ 2.96 µM) | 8 (≈ 23.7 µM) | 32 (≈ 94.9 µM) | 2 (≈ 5.93 µM) | 
